Measurements published in ChEMBL document CHEMBL1121608, “Modification of the 5' position of purine nucleosides. 2. Synthesis and some cardiovascular properties of adenosine-5'-(N-substituted)carboxamides” (J Med Chem, 1980).

Tested on: Canis familiaris
Assay: Total time in minutes elapsed from the initiation of the change until return to the pretest value of blood pressure in coronary sinus of anesthetized dog at intravenous dosage of 1 mg/kg
Format: functional, Canis lupus familiaris
Details: not given

Row | SMILES | Duration
1 | Nc1ncnc2c1ncn2C1O[C@H](C(=O)NCc2ccco2)[C@@H](O)[C@H]1O (stereo not given in full) | 20 min
2 | C=CCN(CC=C)C(=O)[C@H]1OC(n2cnc3c(N)ncnc32)[C@H](O)[C@@H]1O (stereo not given in full) | 0 min
3 | Nc1ncnc2c1ncn2C1O[C@H](C(=O)Nc2ccccc2)[C@@H](O)[C@H]1O (stereo not given in full) | 0 min
4 | Cc1cccc(OCC(O)CNC(=O)[C@H]2OC(n3cnc4c(N)ncnc43)[C@H](O)[C@@H]2O)c1 (stereo not given in full) | 30 min

Tested on: Canis familiaris
Assay: Total time in minutes elapsed from the initiation of the change until return to the pretest value of blood pressure in coronary sinus of anesthetized dog at intravenous dosage of 10 mg/kg
Format: functional, Canis lupus familiaris
Details: not given

Row | SMILES | Duration
5 | CC1(C)OC2[C@@H](C(=O)NC3CC3)O[C@@H](n3cnc4c(N)ncnc43)[C@H]2O1 (stereo not given in full) | 1 min
6 | CCNC(=O)[C@H]1O[C@@H](n2cnc3c(N)ncnc32)[C@H]2OC(C)(C)OC12 (stereo not given in full) | 0 min
7 | Nc1ncnc2c1ncn2C1O[C@H](C(=O)Nc2ccc(F)cc2)[C@@H](O)[C@H]1O (stereo not given in full) | 0 min

Tested on: Canis familiaris
Assay: Total time in minutes elapsed from the initiation of the change until return to the pretest value of heart rate in coronary sinus of anesthetized dog at intravenous dosage of 1 mg/kg
Format: functional, Canis lupus familiaris
Details: not given

Row | SMILES | Duration
8 | Nc1ncnc2c1ncn2C1O[C@H](C(=O)NCc2ccco2)[C@@H](O)[C@H]1O (stereo not given in full) | 20 min
9 | C=CCN(CC=C)C(=O)[C@H]1OC(n2cnc3c(N)ncnc32)[C@H](O)[C@@H]1O (stereo not given in full) | 0 min
10 | Nc1ncnc2c1ncn2C1O[C@H](C(=O)Nc2ccccc2)[C@@H](O)[C@H]1O (stereo not given in full) | 7 min
11 | Cc1cccc(OCC(O)CNC(=O)[C@H]2OC(n3cnc4c(N)ncnc43)[C@H](O)[C@@H]2O)c1 (stereo not given in full) | 1 min

Tested on: Canis familiaris
Assay: Total time in minutes elapsed from the initiation of the change until return to the pretest value of heart rate in coronary sinus of anesthetized dog at intravenous dosage of 10 mg/kg
Format: functional, Canis lupus familiaris
Details: not given

Row | SMILES | Duration
12 | CC1(C)OC2[C@@H](C(=O)NC3CC3)O[C@@H](n3cnc4c(N)ncnc43)[C@H]2O1 (stereo not given in full) | 1 min
13 | CCNC(=O)[C@H]1O[C@@H](n2cnc3c(N)ncnc32)[C@H]2OC(C)(C)OC12 (stereo not given in full) | 16 min
14 | Nc1ncnc2c1ncn2C1O[C@H](C(=O)Nc2ccc(F)cc2)[C@@H](O)[C@H]1O (stereo not given in full) | 0 min

Tested on: Canis familiaris
Assay: Total time in minutes elapsed from the initiation of the change until return to the pretest value of oxygen partial pressure in coronary sinus of anesthetized dog at intravenous dosage of 1 mg/kg
Format: functional, Canis lupus familiaris
Details: not given
Procedure, shortened: (§1)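 Open-chest anesthetized dogs given compound by intravenous injection. Coronary sinus PO2 was monitored, and duration was the total time in minutes from the onset of the change until return to the pretest value.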

Row | SMILES | Duration
15 | Nc1ncnc2c1ncn2C1O[C@H](C(=O)NCc2ccco2)[C@@H](O)[C@H]1O (stereo not given in full) | 20 min
16 | C=CCN(CC=C)C(=O)[C@H]1OC(n2cnc3c(N)ncnc32)[C@H](O)[C@@H]1O (stereo not given in full) | 40 min
17 | Nc1ncnc2c1ncn2C1O[C@H](C(=O)Nc2ccccc2)[C@@H](O)[C@H]1O (stereo not given in full) | 120 min
18 | Cc1cccc(OCC(O)CNC(=O)[C@H]2OC(n3cnc4c(N)ncnc43)[C@H](O)[C@@H]2O)c1 (stereo not given in full) | 7 min

Tested on: Canis familiaris
Assay: Total time in minutes elapsed from the initiation of the change until return to the pretest value of oxygen partial pressure in coronary sinus of anesthetized dog at intravenous dosage of 10 mg/kg
Format: functional, Canis lupus familiaris
Details: not given
Procedure, shortened: as §1

Row | SMILES | Duration
19 | CC1(C)OC2[C@@H](C(=O)NC3CC3)O[C@@H](n3cnc4c(N)ncnc43)[C@H]2O1 (stereo not given in full) | 60 min
20 | CCNC(=O)[C@H]1O[C@@H](n2cnc3c(N)ncnc32)[C@H]2OC(C)(C)OC12 (stereo not given in full) | 30 min
21 | Nc1ncnc2c1ncn2C1O[C@H](C(=O)Nc2ccc(F)cc2)[C@@H](O)[C@H]1O (stereo not given in full) | 20 min

Tested on: Canis familiaris
Assay: Tested for percent increase in coronary sinus partial pressure of oxygen (PO2) in open chest anesthetized dog at intravenous dosage of 1.00 mg/kg
Format: functional, Canis lupus familiaris
Details: not given

Row | SMILES | PO2
22 | Nc1ncnc2c1ncn2C1O[C@H](C(=O)NCc2ccco2)[C@@H](O)[C@H]1O (stereo not given in full) | 22%
23 | C=CCN(CC=C)C(=O)[C@H]1OC(n2cnc3c(N)ncnc32)[C@H](O)[C@@H]1O (stereo not given in full) | 66%
24 | Nc1ncnc2c1ncn2C1O[C@H](C(=O)Nc2ccccc2)[C@@H](O)[C@H]1O (stereo not given in full) | 127%
25 | Cc1cccc(OCC(O)CNC(=O)[C@H]2OC(n3cnc4c(N)ncnc43)[C@H](O)[C@@H]2O)c1 (stereo not given in full) | 42%

Tested on: Canis familiaris
Assay: Tested for the percent increase in aortic blood pressure (BP) in open chest anesthetized dog at intravenous dosage of 1.00 mg/kg
Format: functional, Canis lupus familiaris, Artery
Details: not given
Procedure, shortened: (§2)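 Open-chest anesthetized dogs, compound given iv at the stated dose. Aortic blood pressure is reported as the change from the control (pre-dose) value. Other set-up follows the group's earlier cardiovascular protocol.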

Row | SMILES | BP
26 | Nc1ncnc2c1ncn2C1O[C@H](C(=O)NCc2ccco2)[C@@H](O)[C@H]1O (stereo not given in full) | 1%
27 | C=CCN(CC=C)C(=O)[C@H]1OC(n2cnc3c(N)ncnc32)[C@H](O)[C@@H]1O (stereo not given in full) | 0%
28 | Nc1ncnc2c1ncn2C1O[C@H](C(=O)Nc2ccccc2)[C@@H](O)[C@H]1O (stereo not given in full) | 0%
29 | Cc1cccc(OCC(O)CNC(=O)[C@H]2OC(n3cnc4c(N)ncnc43)[C@H](O)[C@@H]2O)c1 (stereo not given in full) | 3%

Tested on: Canis familiaris
Assay: Tested for the percent increase in aortic blood pressure (BP) in open chest anesthetized dog at intravenous dosage of 10.00 mg/kg
Format: functional, Canis lupus familiaris, Artery
Details: not given
Procedure, shortened: as §2

Row | SMILES | BP
30 | CC1(C)OC2[C@@H](C(=O)NC3CC3)O[C@@H](n3cnc4c(N)ncnc43)[C@H]2O1 (stereo not given in full) | 26%
31 | CCNC(=O)[C@H]1O[C@@H](n2cnc3c(N)ncnc32)[C@H]2OC(C)(C)OC12 (stereo not given in full) | 0%
32 | Nc1ncnc2c1ncn2C1O[C@H](C(=O)Nc2ccc(F)cc2)[C@@H](O)[C@H]1O (stereo not given in full) | 0%

Tested on: Canis familiaris
Assay: Tested for percent increase in coronary sinus partial pressure of oxygen (PO2) in open chest anesthetized dog at intravenous dosage of 10.00 mg/kg
Format: functional, Canis lupus familiaris
Details: not given

Row | SMILES | PO2
33 | CC1(C)OC2[C@@H](C(=O)NC3CC3)O[C@@H](n3cnc4c(N)ncnc43)[C@H]2O1 (stereo not given in full) | 9%
34 | CCNC(=O)[C@H]1O[C@@H](n2cnc3c(N)ncnc32)[C@H]2OC(C)(C)OC12 (stereo not given in full) | 27%
35 | Nc1ncnc2c1ncn2C1O[C@H](C(=O)Nc2ccc(F)cc2)[C@@H](O)[C@H]1O (stereo not given in full) | 30%

Tested on: not listed separately
Assay: Lethal dose in mice after intraperitoneal administration
Format: toxicity, organism-based
Details: mouse, in vivo, ip
Procedure, shortened: (§3)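 Male and female mice, three per dose group, were given the compound by the stated route in increments of 0.5 log doses. The LD50 was estimated as an approximate value.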

Row | SMILES | LD50
36 | CC1(C)OC2[C@@H](C(=O)NC3CC3)O[C@@H](n3cnc4c(N)ncnc43)[C@H]2O1 (stereo not given in full) | > 300 mg/kg
37 | Nc1ncnc2c1ncn2C1O[C@H](C(=O)Nc2ccc(F)cc2)[C@@H](O)[C@H]1O (stereo not given in full) | 500 mg/kg
38 | C=CCN(CC=C)C(=O)[C@H]1OC(n2cnc3c(N)ncnc32)[C@H](O)[C@@H]1O (stereo not given in full) | > 300 mg/kg
39 | Nc1ncnc2c1ncn2C1O[C@H](C(=O)Nc2ccccc2)[C@@H](O)[C@H]1O (stereo not given in full) | > 1000 mg/kg
40 | Cc1cccc(OCC(O)CNC(=O)[C@H]2OC(n3cnc4c(N)ncnc43)[C@H](O)[C@@H]2O)c1 (stereo not given in full) | > 300 mg/kg

Tested on: not listed separately
Assay: Lethal dose in mice after peroral administration
Format: toxicity, organism-based
Details: mouse, in vivo, po
Procedure, shortened: as §3

Row | SMILES | LD50
41 | CC1(C)OC2[C@@H](C(=O)NC3CC3)O[C@@H](n3cnc4c(N)ncnc43)[C@H]2O1 (stereo not given in full) | > 300 mg/kg
42 | Nc1ncnc2c1ncn2C1O[C@H](C(=O)Nc2ccc(F)cc2)[C@@H](O)[C@H]1O (stereo not given in full) | > 1000 mg/kg
43 | C=CCN(CC=C)C(=O)[C@H]1OC(n2cnc3c(N)ncnc32)[C@H](O)[C@@H]1O (stereo not given in full) | > 300 mg/kg
44 | Nc1ncnc2c1ncn2C1O[C@H](C(=O)Nc2ccccc2)[C@@H](O)[C@H]1O (stereo not given in full) | > 1000 mg/kg
45 | Cc1cccc(OCC(O)CNC(=O)[C@H]2OC(n3cnc4c(N)ncnc43)[C@H](O)[C@@H]2O)c1 (stereo not given in full) | > 300 mg/kg
